The target of series [1] is T1, DNA topoisomerase 1 (Homo sapiens) (UniProt P11387).
T1 sequence (whole entry): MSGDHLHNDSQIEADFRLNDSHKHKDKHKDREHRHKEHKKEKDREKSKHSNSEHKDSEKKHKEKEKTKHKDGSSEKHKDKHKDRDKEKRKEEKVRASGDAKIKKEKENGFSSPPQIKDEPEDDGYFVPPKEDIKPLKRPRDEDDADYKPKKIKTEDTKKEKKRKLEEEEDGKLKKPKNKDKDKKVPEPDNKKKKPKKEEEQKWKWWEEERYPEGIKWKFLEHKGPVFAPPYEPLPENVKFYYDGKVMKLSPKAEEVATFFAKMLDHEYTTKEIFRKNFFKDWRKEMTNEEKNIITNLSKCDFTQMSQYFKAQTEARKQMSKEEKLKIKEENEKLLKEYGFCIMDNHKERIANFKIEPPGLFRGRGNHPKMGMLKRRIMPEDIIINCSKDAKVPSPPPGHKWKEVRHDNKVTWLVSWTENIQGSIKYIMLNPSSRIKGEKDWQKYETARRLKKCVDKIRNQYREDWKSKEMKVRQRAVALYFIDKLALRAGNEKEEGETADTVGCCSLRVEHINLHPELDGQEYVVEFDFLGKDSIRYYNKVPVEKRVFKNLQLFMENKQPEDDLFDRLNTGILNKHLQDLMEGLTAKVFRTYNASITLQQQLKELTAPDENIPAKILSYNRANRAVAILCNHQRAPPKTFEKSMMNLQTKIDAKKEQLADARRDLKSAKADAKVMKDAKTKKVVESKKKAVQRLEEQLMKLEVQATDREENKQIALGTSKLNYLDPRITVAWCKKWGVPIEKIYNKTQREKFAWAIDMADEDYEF
As to the kind of experiment: Inhibition of DNA topoisomerase 1 (unknown origin)-mediated relaxation of supercoiled pHOT DNA at 25 to 100 uM after 30 to 45 mins by agarose gel electrophoresis. In outline:
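Supercoiled pHOT DNA (200 ng) and compound in 10 mM Tris-HCl pH 7.9 with 1 mM EDTA at 37 °C. Reaction started with 1 unit topo I, run 30−45 min, stopped with 10% SDS. Products separated on 1% agarose at 50 V for 90 min and stained with ethidium bromide.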

Series [2] concerns Mus musculus. Kind of series: Toxicity in nude mouse xenografted with human A549 cells assessed as body weight loss at 60 mg/kg, iv tid administered 2 days measured for 20 days. It is filed as organism-based. More on the design: dose 60 mg/kg, route intravenous. The settings on record: in vivo, 480 h. (In general: In xenograft studies the graft and the host belong to different species.)

The test system of series [3] is Mus musculus. Kind of series: Toxicity in nude mouse xenografted with human HT-29 cells assessed as body weight loss at 60 mg/kg, iv tid administered 2 days measured for 20 days. It is filed as organism-based. More on the design: dose 60 mg/kg, route intravenous. The settings on record: in vivo, 480 h.
Series [4] relates to A549. As to the kind of experiment: Antitumor activity against human A549 cells xenografted in nude mouse assessed as tumor growth inhibition at 60 mg/kg, iv tid administered 2 days measured on day 20 relative to vehicle-treated control. In kind it is functional. To be noted: read-out: TGI.
The subject of series [5] is HT-29. Kind of series: Antitumor activity against human HT-29 cells xenografted in nude mouse assessed as tumor growth inhibition at 60 mg/kg, iv tid administered 2 days measured on day 22. It is filed as functional, organism-based. On the set-up: dose 60 mg/kg.
Series [6] relates to HT-29. Kind of series: Antitumor activity against human HT-29 cells xenografted in nude mouse assessed as tumor growth inhibition at 60 mg/kg, iv tid administered 2 days measured on day 20. In kind it is functional, organism-based. On the set-up: dose 60 mg/kg.
The subject of a further series is PC-3. Kind of series: Cytotoxicity against human PC3 cells after 72 hrs by Alamar blue assay. It is filed as functional, cell-based. To be noted: PC-3, 72 h. In outline: (§1)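 Cells exposed to compound for 72 h, then Alamar blue added with a further 10−12 h at 37 °C and a spectrophotometric read. IC50 from six or seven concentrations by median-effect analysis; mean ± STDEV, n = 3. CL141T is a line derived from a patient lung tumor passaged as a SCID mouse xenograft.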

The subject of another series is CCRF-CEM. Kind of series: Cytotoxicity against human CCRF-CEM cells after 72 hrs by XTT assay. It is filed as functional, cell-based. In outline: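 CCRF-CEM T-ALL cells incubated with compound for 72 h. XTT with phenazine methosulfate then added for 6 h at 37 °C, absorbance read at 450 and 630 nm. IC50 from six or seven concentrations by median-effect analysis; mean ± STDEV, n = 3.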
On the technique in general: Formazan colour is commonly taken as a measure of viable cells.

A further series deals with Escherichia coli. As to the kind of experiment: Induction of Escherichia coli pEGFP-N1 DNA interstrand cross-linking at 1 to 10 uM after 2 hrs by alkaline agarose gel shift assay. In outline:
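Plasmid pEGFP-N1 DNA (1500 ng) incubated with compound at 1, 5 and 10 μM in 3 mM NaCl/1 mM sodium phosphate pH 7.4/1 mM EDTA, 2 h at 37 °C. DNA then BamHI-linearized, EtOH-precipitated, denatured in 0.5 N NaOH/10 mM EDTA, run on 0.8% alkaline agarose at 4 °C (18 V, 22 h), stained with ethidium bromide.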
A general note: A gel shift assay detects complexes by their altered migration in electrophoresis.

Series [7] deals with NCI-H460. As to the kind of experiment: Induction of apoptosis in human H460 cells assessed as increase in cleaved PARP expression at IC50 after 24 to 72 hrs by Western blotting analysis. It is filed as functional, cell-based. In outline:
(§2)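 H460 cells treated at IC50 for 24 and 72 h. Lysate proteins separated by SDS-PAGE and blotted to nitrocellulose, blocked in 5% milk/PBST. Primary antibodies to caspase-3, caspase-7, PARP (full-length and cleaved) and β-actin applied for 1 h at room temperature or overnight at 4 °C; HRP secondary with ECL detection.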

Series [8] relates to NCI-H460. As to the kind of experiment: Induction of apoptosis in human H460 cells assessed as increase in cleaved caspase 7 expression at IC50 after 24 to 72 hrs by Western blotting analysis. It is filed as functional, cell-based. In outline: as §2
Series [9] relates to NCI-H460. As to the kind of experiment: Induction of apoptosis in human H460 cells assessed as increase in cleaved caspase 3 expression at IC50 after 24 to 72 hrs by Western blotting analysis. It is filed as functional, cell-based. In outline: as §2
In series [10] the test system is NCI-H460. As to the kind of experiment: Induction of apoptosis in human H460 cells assessed as increase in apoptotic cells at IC50 after 72 hrs by annexin V-FITC/propidium iodide staining-based FACS flow cytometric analysis (reference value: 9.29%). It is filed as functional.
Series [11] relates to NCI-H460. Kind of series: Induction of apoptosis in human H460 cells assessed as increase in apoptotic cells at IC50 after 24 hrs by annexin V-FITC/propidium iodide staining-based FACS flow cytometric analysis (reference value: 4.1%). It is filed as functional.
Series [12] in a line: Cell cycle arrest in human CL141T cells assessed as accumulation at sub-G1 phase at 0.5 x IC50 to 2 x IC50 after 72 hrs by propidium iodide staining-based FACS flow cytometric analysis. In kind it is functional. In outline:
(§3)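 CL141T cells treated at 0.5-, 1- and 2-fold IC50 for 24, 48 and 72 h. Cells fixed in ice-cold 70% EtOH, then stained with 4 μg/mL propidium iodide in PBS with 1% Triton X-100 and 0.1 mg/mL RNase A. Phase distribution from flow cytometry DNA histograms; sub-G1 fraction scored as well.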

A short description of series [13]: Cell cycle arrest in human CL141T cells assessed as accumulation at G2/M phase at 2 x IC50 after 24 hrs by propidium iodide staining-based FACS flow cytometric analysis. It is filed as functional. In outline:
as §3

Series [14] is described as follows: Cell cycle arrest in human CL141T cells assessed as accumulation at G2/M phase at 0.5 x IC50 to 1 x IC50 after 48 to 72 hrs by propidium iodide staining-based FACS flow cytometric analysis. In kind it is functional. In outline: as §3
Series [15] can be described thus: Cell cycle arrest in human CL141T cells assessed as accumulation at S phase at 1 x IC50 to 2 x IC50 after 24 hrs by propidium iodide staining-based FACS flow cytometric analysis. In kind it is functional. In outline:
as §3

Series [16] can be described thus: Cell cycle arrest in human CL141T cells assessed as accumulation at S phase at 0.5 x IC50 after 24 hrs by propidium iodide staining-based FACS flow cytometric analysis. It is filed as functional. In outline: as §3
Series [17] in a line: Cell cycle arrest in human CL141T cells assessed as accumulation at G1 phase at 1 x IC50 to 2 x IC50 after 24 hrs by propidium iodide staining-based FACS flow cytometric analysis. In kind it is functional. In outline:
as §3

Series [18] deals with Mus musculus. Kind of series: Toxicity in nude mouse xenografted with human MX1 cells assessed as body weight loss at 25 mg/kg, iv qd administered 3 days measured for 20 days. It is filed as organism-based. More on the design: dose 25 mg/kg, route intravenous. The settings on record: in vivo, 480 h.
Another series concerns MX1. As to the kind of experiment: Antitumor activity against human MX1 cells xenografted in nude mouse assessed as tumor growth inhibition at 25 mg/kg, iv qd administered 3 days measured on day 20 relative to vehicle-treated control. It is filed as functional. The settings on record: read-out: TGI.
For a further series, the system named is MES-SA. As to the kind of experiment: Resistance factor, ratio of IC50 for human MES-SA/Dx5 cells to IC50 for human MES-SA cells. In kind it is functional.
Series [19] is described as follows: Resistance factor, ratio of IC50 for human KB-VIN10 cells to IC50 for human KB cells. In kind it is functional.
Series [20] in a line: Cytotoxicity against human MES-SA/Dx5 cells after 72 hrs by Presto Blue assay. In kind it is functional, cell-based. The settings on record: MES-SA/Dx5, 72 h. In outline:
(§4)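 MES-SA and doxorubicin-resistant MES-SA/dx5 cells exposed for 72 h, then PrestoBlue added for 3 h at 37 °C, absorbance read at 570 and 600 nm. IC50 by median-effect analysis of six or seven concentrations; mean ± STDEV of three to six independent experiments.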

Series [21] is described as follows: Cytotoxicity against human MES-SA cells after 72 hrs by Presto Blue assay. In kind it is functional, cell-based. In outline: as §4
Series [22] is described as follows: Cytotoxicity against human HEL299 cells. It is filed as cell-based. The settings on record: HEL 299.
The test system of series [23] is HT-29. Kind of series: Cytotoxicity against human HT-29 cells after 72 hrs by Alamar blue assay. In kind it is functional, cell-based. The settings on record: HT-29, 72 h. In outline: as §1
A short description of series [24]: Cytotoxicity against human H460 cells after 72 hrs by Alamar blue assay. In kind it is functional, cell-based. To be noted: NCI-H460, 72 h. In outline: as §1
Series [25] concerns A549. As to the kind of experiment: Cytotoxicity against human A549 cells after 72 hrs by Alamar blue assay. In kind it is functional, cell-based. To be noted: A549, 72 h. In outline: as §1
The nature of series [26]: Cytotoxicity against human CL141T cells after 72 hrs by Alamar blue assay. It is filed as functional, cell-based. In outline: as §1
The test system of another series is HCT-116. Kind of series: Cytotoxicity against human HCT116 cells after 72 hrs by Alamar blue assay. It is filed as functional, cell-based. The settings on record: HCT-116, 72 h. In outline: as §1
Series [27] is described as follows: Cytotoxicity against human OECM1 cells after 72 hrs by Alamar blue assay. It is filed as functional, cell-based. To be noted: OECM1, 72 h. In outline: as §1
Another series relates to KB. Kind of series: Cytotoxicity against human KB cells after 72 hrs by Alamar blue assay.
A short description of series [28]: Cytotoxicity against human KB-VIN10 cells after 72 hrs by Alamar blue assay. The settings on record: KB-VIN10, 72 h.

A word on the IC50: it is the concentration that gives 50% inhibition. Low values mean greater potency in that assay, high ones weaker potency in that assay.

Activity calls are given as the source filed them. No cut-off for these calls is given here.

As for `CCc1c2c(nc3ccc(OC(=O)N4CCC(N5CCCCC5)CC4)cc13)-c1cc3c(c(=O)n1C2)COC(=O)[C@]3(O)CC` [IRINOTECAN], in [1], the inhibition entry was “Active”. Further, the Activity result in the series on Mus musculus [2] and in the series on Mus musculus [3] was “Toxic” in each case. Moreover, in the series on A549 [4], the inhibition in vivo at 60 mg/kg is 50%. In addition, in the series on HT-29 [5], the TGI entry was “inactive”. Further, the TGI result with HT-29 [6] was “Active”.
Take `CCn1c2c(c3ccccc31)Cc1c(CO)c(CO)c(C)n1C2`: the concentration for half-maximal inhibition (IC50) was 2.66 µM in the series on PC-3; 0.1 µM with CCRF-CEM; 0.24 µM in series [20]; 0.4 µM in series [21]; 2.24 µM in [22]; 6.15 µM in the series on HT-29 [23]. The 50% inhibitory concentration (IC50) in series [24] stood at 0.73 µM; in the series on A549 [25], 2.97 µM; in [26], 0.79 µM; with HCT-116, 1.71 µM; in series [27], 1.17 µM; in the series on KB, 1.47 µM. In series [28], this molecule had a 50% inhibitory concentration (IC50) of 0.9 µM. The result (in the series on Escherichia coli; in the series with NCI-H460 [7]; with NCI-H460 [8]; in the series with NCI-H460 [9]; in [12]; in series [14]) was Active. Further, the outcome in series [15], in series [16] and in series [17] was Active. In addition, the results for the Activity in the series with NCI-H460 [10], in the series on NCI-H460 [11] and with Mus musculus [18] were 43.52%, 12.92% and “Toxic”, respectively. Besides, the outcome in [13] was inactive. Also, the inhibition in vivo at 25 mg/kg in the series on MX1 is more than 99%. Further, the “Ratio IC50” value in the series with MES-SA worked out at 0.6; in [19] it was 0.62.

The record behind these values is ChEMBL document CHEMBL2331340, “Novel antitumor indolizino[6,7-b]indoles with multiple modes of action: DNA cross-linking and topoisomerase I and II inhibition” (J Med Chem, 2013).
